Here are results for three compounds from ChEMBL document CHEMBL2086222, “Bioassay-guided isolation of prenylated xanthones and polycyclic acylphloroglucinols from the leaves of Garcinia nujiangensis” (J Nat Prod, 2012).

Calls of active or inactive are those of the source. No cut-off for these calls is given here.

In one data set the test system is MDA-MB-231. Nature of the data set: Cytotoxicity against human MDA-MB-231 cells assessed as reduction in cell viability at 5 to 40 uM after 72 hrs by MTT assay. The class given is functional, cell-based. The procedure, abridged: (§1)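 Cells in RPMI 1640, DMEM or DMEM/F12 with 10% FBS, 37 °C, 5% CO2. Plated at 5 × 10^3 cells/well and attached overnight. Exposed 72 h to 5, 10, 20 or 40 μM from DMSO stocks diluted in medium. MTT (5 mg/mL stock in PBS) added for 4 h at 37 °C, formazan dissolved in DMSO, A490 read. Untreated cells taken as 100%.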

Data set [1] has as its system BXPC-3. Briefly: Cytotoxicity against human BxPC3 cells assessed as reduction in cell viability at 5 to 40 uM after 72 hrs by MTT assay. The class given is functional, cell-based. Put shortly: as §1
(In general: Tetrazolium dyes change colour on reduction, which living cells bring about.)

Data set [2] deals with A549. Briefly: Cytotoxicity against human A549 cells assessed as reduction in cell viability at 5 to 40 uM after 72 hrs by MTT assay. Type of data set: functional, cell-based. Put shortly: as §1
The subject of data set [3] is A-375. Briefly: Cytotoxicity against human A375 cells assessed as reduction in cell viability at 5 to 40 uM after 72 hrs by MTT assay. The class given is functional, cell-based. Put shortly:
as §1

A short description of data set [4]: Cytotoxicity against human MIHA cells assessed as reduction in cell viability at 5 to 40 uM after 72 hrs by MTT assay. Type of data set: cell-based. The procedure, abridged: as §1
In another data set the test system is HepG2. Nature of the data set: Cytotoxicity against human HepG2 cells assessed as reduction in cell viability at 5 to 40 uM after 72 hrs by MTT assay. The class given is functional, cell-based. Put shortly:
as §1

For data set [5], the system named is SMMC-7721. Nature of the data set: Cytotoxicity against human SMMC7721 cells assessed as reduction in cell viability at 5 to 40 uM after 72 hrs by MTT assay. The class given is functional, cell-based. Put shortly: as §1
The test system of the next data set is U-87MG ATCC. Nature of the data set: Cytotoxicity against human U87 cells assessed as reduction in cell viability at 5 to 40 uM after 72 hrs by MTT assay. The class given is functional, cell-based. The procedure, abridged: as §1
Data set [6] concerns AGS. Briefly: Cytotoxicity against human AGS cells assessed as reduction in cell viability at 5 to 40 uM after 72 hrs by MTT assay. Type of data set: functional, cell-based. Put shortly:
as §1

Another data set relates to MCF7. Briefly: Cytotoxicity against human MCF7 cells assessed as reduction in cell viability at 5 to 40 uM after 72 hrs by MTT assay. Type of data set: functional, cell-based. The procedure, abridged:
as §1

In data set [7] the test system is PANC-1. Nature of the data set: Cytotoxicity against human PANC1 cells assessed as reduction in cell viability at 5 to 40 uM after 72 hrs by MTT assay. Type of data set: functional, cell-based. Put shortly:
as §1

Data set [8] concerns NCI-H2126. Nature of the data set: Cytotoxicity against human NCI-H2126 cells assessed as reduction in cell viability at 5 to 40 uM after 72 hrs by MTT assay. The class given is functional, cell-based. Put shortly:
as §1

The subject of data set [9] is AGS. Nature of the data set: Cytotoxicity against human AGS cells assessed as reduction in cell viability after 72 hrs by MTT assay. The class given is functional, cell-based. Put shortly: as §1
Data set [10] concerns A549. Briefly: Cytotoxicity against human A549 cells assessed as reduction in cell viability after 72 hrs by MTT assay. Type of data set: functional, cell-based. The following applies: A549, 72 h. Put shortly: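 Human lung line cultured in RPMI 1640, DMEM or DMEM/F12 with 10% FBS at 37 °C, 5% CO2. 5 × 10^3 cells/well plated and left to attach overnight. Compound taken from DMSO stock, diluted in medium, tested at 5, 10, 20 and 40 μM for 72 h. MTT (5 mg/mL stock) added for 4 h at 37 °C. Formazan dissolved in DMSO, absorbance read at 490 nm. Untreated cells set as 100%.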

For data set [11], the system named is A-375. Nature of the data set: Cytotoxicity against human A375 cells assessed as reduction in cell viability after 72 hrs by MTT assay. The class given is functional, cell-based. The following applies: A-375, 72 h. Put shortly:
as §1

Data set [12] deals with NCI-H2126. Briefly: Cytotoxicity against human NCI-H2126 cells assessed as reduction in cell viability after 72 hrs by MTT assay. The class given is functional, cell-based. The following applies: NCI-H2126, 72 h. Put shortly: as §1
Data set [13] has as its system PANC-1. Nature of the data set: Cytotoxicity against human PANC1 cells assessed as reduction in cell viability after 72 hrs by MTT assay. Type of data set: functional, cell-based. As to conditions: PANC-1, 72 h. Put shortly: as §1
The test system of data set [14] is BXPC-3. Nature of the data set: Cytotoxicity against human BxPC3 cells assessed as reduction in cell viability after 72 hrs by MTT assay. The class given is functional, cell-based. The following applies: BXPC-3, 72 h. Put shortly: as §1
Data set [15] relates to SMMC-7721. Briefly: Cytotoxicity against human SMMC7721 cells assessed as reduction in cell viability after 72 hrs by MTT assay. Type of data set: functional, cell-based. The following applies: SMMC-7721, 72 h. Put shortly:
as §1

In the case of `COc1c(OC)c(O)c2c(=O)c3c(CC=C(C)C)c(CC=C(C)C)c(O)c(O)c3oc2c1CC=C(C)C` [NUJIANGEXANTHONE B], the result in the data set with MDA-MB-231, in the data set with BXPC-3 [1], with A549 [2], with A-375 [3], with HepG2 and with SMMC-7721 [5] was Active. In addition, the result with U-87MG ATCC, with AGS [6], in the data set with MCF7, with PANC-1 [7] and in the data set with NCI-H2126 [8] was Active. Besides, the Activity result in data set [4] is listed as “Non-toxic”.
Usually IC50 stands for the concentration at which inhibition is half-maximal. Turning to `CC(=O)O[C@H]1C(=O)[C@@]2(C)[C@H]([C@H](OC(=O)c3ccccc3)[C@]3(O)C[C@H](OC(=O)[C@H](O)[C@@H](NC(=O)c4ccccc4)c4ccccc4)C(C)=C1C3(C)C)[C@]1(OC(C)=O)CO[C@@H]1C[C@@H]2O` [PACLITAXEL], the IC50 with AGS [9] stood at 1600 nM; in the data set on A549 [10] it was 720 nM; in the data set with A-375 [11], 9.2 nM; in the data set with NCI-H2126 [12], 2500 nM; with PANC-1 [13], 260 nM; in the data set with BXPC-3 [14], 90 nM. Further, in the data set with SMMC-7721 [15], the IC50 is 150 nM.
For `COc1cc2c(=O)c3c(O)c(CC=C(C)C)c(O)c(CC=C(C)C)c3oc2c(O)c1O` [XANTHONE V2A], the outcome in the data set with MDA-MB-231, in the data set on BXPC-3 [1], with A549 [2], with A-375 [3], in the data set on HepG2 and in the data set on SMMC-7721 [5] was Active. Also, the outcome in the data set on U-87MG ATCC, in the data set on AGS [6], with MCF7, in the data set on PANC-1 [7] and in the data set on NCI-H2126 [8] was Active. Moreover, in [4], the Activity result is recorded as “Non-toxic”.
